Measurements gathered from unrelated publications.
Each line is one published result; the experiments were not run side by side.
Sample: plasma

Compound	species	route	dose	setting	measurement	value
O=C1CCC(N2Cc3cc(C4CCN(Cc5ccccc5)CC4)ccc3C2=O)C(=O)N1 (centres unmarked)	male Sprague-Dawley rat	oral	3 mg/kg	–	MRT(0-t)	3 h
C[C@H]1Oc2cc(cnc2N)-c2c(nn(C)c2C#N)CN(C)C(=O)c2ccc(F)cc21	male Sprague-Dawley rat	oral	50 mg/kg	single dose	MRT(0-inf)	25 h
CC[C@@H]([C@H](C)O)n1ncn(-c2ccc(N3CCN(c4ccc(OC[C@@H]5CO[C@@](Cn6cncn6)(c6ccc(F)cc6F)C5)cc4)CC3)cc2)c1=O	Sprague-Dawley rat	oral	40 mg/kg	–	MRT(0-inf)	22.1 h
C[C@H]1[C@@H](O)O[C@@H]2O[C@@]3(C)CC[C@H]4[C@H](C)CC[C@@H]1[C@@]24OO3	male Sprague-Dawley rat	oral	10 mg/kg	–	MRT(0-t)	1.56 h
C=CC(=O)N1CCC[C@@H](n2nc(-c3ccc(Oc4ccccc4)cc3)c3c(N)ncnc32)C1	male Wistar rat	oral	40 mg/kg	–	MRT	4.55 h
CONC(=O)c1cccc2c1cc(C)n2-c1nc2c(c(NCc3ccccc3)n1)CCCN2	male Sprague-Dawley rat	intravenous	1 mg/kg	single dose	MRT	3.6 h
C=CC(=O)N1CCC([C@@H]2CCNc3c(C(N)=O)c(-c4ccc(Oc5ccccc5)cc4)nn32)CC1	Sprague-Dawley rat	oral	16 mg/kg	–	MRT(0-inf)	3.93 h
COc1cc(-c2cc(C(C)=O)n3ccccc23)c(OC)cc1Cn1ccnc1	male Sprague-Dawley rat	oral	5 mg/kg	–	MRT(0-t)	1.73 h
Cn1c(=O)c2[nH]cnc2n(C)c1=O	male Sprague-Dawley rat	intravenous	22.5 mg/kg	–	MRT(0-inf)	3.69 h
CCOc1c([C@H](C)n2nc(C)c3c(N)ncnc32)cc(Cl)c(F)c1[C@@H]1CNC(=O)C1	male Sprague-Dawley rat	oral	2 mg/kg	single dose	MRT(0-t)	7.67 h
COc1nc(-c2cccc(-c3ccccc3)c2C)ccc1CNCCNC(=O)CCCCCCCCCCC(=O)N1CCN(CCNC(=O)c2cc3c(=O)n4cccc(C)c4nc3n(CCc3cccs3)c2=N)CC1	male Sprague-Dawley rat	intravenous	2 mg/kg	–	MRT(0-t)	4.8 h
Nc1ccn([C@@H]2O[C@H](CO)[C@@H](O)C2(F)F)c(=O)n1	male Sprague-Dawley rat	intraperitoneal	5 mg/kg	–	MRT(0-inf)	0.88 h
COc1ccc(N(Cc2csc(-c3ccccc3)n2)C(=O)CCCCCC(=O)NO)cc1	female Sprague-Dawley rat	intravenous	5 mg/kg	–	MRT	0.39 h
C[C@@]12C[C@@]3(O)O[C@@H](O1)[C@]1(COC(=O)c4ccccc4)[C@H]3C[C@@]12O[C@@H]1O[C@H](CO)[C@@H](O)[C@H](O)[C@H]1O	male Sprague-Dawley rat	oral	80 mg/kg	–	MRT(0-inf)	10.9 h
